# Data taken from ChEMBL document CHEMBL1147088, “Small molecule obatoclax (GX15-070) antagonizes MCL-1 and overcomes MCL-1-mediated resistance to apoptosis” (Proc Natl Acad Sci U S A, 2007).
# pIC50, pKi: −log10 of the molar value. The source made the active and inactive calls. No cut-off for these calls is given here.
# Tests used:
# [1] = tested on: Saccharomyces cerevisiae; assay: Growth inhibition of Saccharomyces cerevisiae W301; type: functional, organism-based
# Procedure, shortened: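 W301 yeast transformed with BCL-family/BAX/BAK or control vectors, then grown in synthetic complete medium with 2% raffinose and 2% galactose. Seeded at 0.01 OD units and shaken 48 h at 30°C. Compound or vehicle was added to growth medium with final DMSO 0.67%. Cell density was the read-out, and IC50 values were recorded.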
# [2] = molecular target: Apoptosis regulator Bcl-2 (Homo sapiens, UniProt P10415); assay: Binding affinity to BCL2
# [3] = tested on: Epithelial cell; assay: […] in Bax and Bak double knock out E1A/p53DN-transformed mouse kidney epithelial cells assessed as caspase-3 activation at 2.0 uM; type: functional, cell-based
# [4] = tested on: Eu-Myc; assay: Induction of apoptosis in mouse Eu-Myc cells overexpressing MCL1 assessed as inhibition of colony formation at 1 uM; type: functional, cell-based
# [5] = tested on: Eu-Myc; assay: Induction of apoptosis in mouse Eu-Myc cells overexpressing BCL2 assessed as inhibition of colony formation at 1 uM; type: functional, cell-based
# [6] = tested on: Eu-Myc; assay: Induction of apoptosis in mouse Eu-Myc cells overexpressing A1 assessed as inhibition of colony formation at 1 uM; type: functional, cell-based
# [7] = tested on: Eu-Myc; assay: Induction of apoptosis in mouse Eu-Myc cells overexpressing MCL1 assessed as inhibition of cell survivability at 1 uM; type: functional, cell-based
# [8] = tested on: Eu-Myc; assay: Induction of apoptosis in mouse Eu-Myc cells overexpressing BCL2 assessed as inhibition of cell survivability at 1 uM; type: functional, cell-based
# [9] = tested on: Eu-Myc; assay: Induction of apoptosis in mouse Eu-Myc cells overexpressing A1 assessed as inhibition of cell survivability at 1 uM; type: functional, cell-based
# [10] = tested on: Mus musculus; assay: Toxicity in CB17 SCID mouse bearing human C33A cells xenografts assessed as survivability at 2 mg/kg, ip administered once in 3 days for 5 times after 14 days; type: organism-based, C-33-A; set-up: dose 2 mg/kg, route intraperitoneal; conditions: in vivo, 336 h
# Procedure, shortened: (§1)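 Tumor-bearing mice as in the xenograft study (BALB/c with 4T1; CB17 SCID with C33A, PC3, SW480), 8 per cohort, dosed i.p. once every 3 days ×5. Body weight measured three times weekly; animal deaths and weight change recorded 14 days after first injection.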
# [11] = tested on: Mus musculus; assay: Toxicity in CB17 SCID mouse bearing human PC3 cells xenografts assessed as survivability at 2 mg/kg, ip administered once in 3 days for 5 times after 14 days; type: organism-based, PC-3; set-up: dose 2 mg/kg, route intraperitoneal; conditions: in vivo, 336 h; procedure, shortened: as §1
# [12] = tested on: Mus musculus; assay: Toxicity in CB17 SCID mouse bearing human SW480 cells xenografts assessed as survivability at 2 mg/kg, ip administered once in 3 days for 5 times after 14 days; type: organism-based; set-up: dose 2 mg/kg, route intraperitoneal; conditions: in vivo, 336 h; procedure, shortened: as §1
# [13] = tested on: Mus musculus; assay: Toxicity in BALB/c mouse bearing mouse 4T1 cells xenografts assessed as survivability at 2 mg/kg, ip administered once in 3 days for 5 times after 14 days; type: organism-based; set-up: dose 2 mg/kg, route intraperitoneal; conditions: in vivo, 336 h; procedure, shortened: as §1
# [14] = tested on: Mus musculus; assay: Toxicity in CB17 SCID mouse bearing human C33A cells xenografts assessed as weight change at 2 mg/kg, ip administered once in 3 days for 5 times after 14 days; type: organism-based, C-33-A; set-up: dose 2 mg/kg, route intraperitoneal; conditions: in vivo, 336 h; procedure, shortened: as §1
# [15] = tested on: Mus musculus; assay: Toxicity in CB17 SCID mouse bearing human PC3 cells xenografts assessed as weight change at 2 mg/kg, ip administered once in 3 days for 5 times after 14 days; type: organism-based, PC-3; set-up: dose 2 mg/kg, route intraperitoneal; conditions: in vivo, 336 h; procedure, shortened: as §1
# [16] = tested on: Mus musculus; assay: Toxicity in CB17 SCID mouse bearing human SW480 cells xenografts assessed as weight change at 2 mg/kg, ip administered once in 3 days for 5 times after 14 days; type: organism-based; set-up: dose 2 mg/kg, route intraperitoneal; conditions: in vivo, 336 h; procedure, shortened: as §1
# [17] = tested on: E1A/p53DN; assay: Increase in inhibition of MCL1 +/+ in mouse Bim transformed E1A/p53DN cells; type: functional, cell-based
# [18] = molecular target: Induced myeloid leukemia cell differentiation protein Mcl-1 (Homo sapiens, UniProt Q07820); assay: Inhibition of BH3 peptide binding to human recombinant MCL1 by fluorescence polarization assay
# [19] = molecular target: T1, Bcl-2-like protein 2 (Homo sapiens, UniProt Q92843); assay: Inhibition of BH3 peptide binding to human recombinant BCL-w by fluorescence polarization assay
# T1 sequence (Q92843 whole entry): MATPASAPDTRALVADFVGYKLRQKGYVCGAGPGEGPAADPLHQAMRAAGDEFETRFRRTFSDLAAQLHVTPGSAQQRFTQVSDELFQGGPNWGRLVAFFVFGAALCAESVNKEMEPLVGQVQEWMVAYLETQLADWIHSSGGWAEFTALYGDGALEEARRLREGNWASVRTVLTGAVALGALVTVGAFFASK
# [20] = molecular target: T2, Bcl-2-related protein A1 (Homo sapiens, UniProt Q16548); assay: Inhibition of BH3 peptide binding to human recombinant A1 by fluorescence polarization assay
# T2 sequence (Q16548 whole entry): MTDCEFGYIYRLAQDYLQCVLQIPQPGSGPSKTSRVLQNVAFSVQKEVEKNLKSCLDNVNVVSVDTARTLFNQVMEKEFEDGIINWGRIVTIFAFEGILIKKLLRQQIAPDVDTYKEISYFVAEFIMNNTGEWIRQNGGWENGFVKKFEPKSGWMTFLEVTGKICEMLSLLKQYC
# [21] = molecular target: T3, Bcl-2-like protein 10 (Homo sapiens, UniProt Q9HD36); assay: Inhibition of BH3 peptide binding to human recombinant BCL-b by fluorescence polarization assay
# T3 sequence (Q9HD36 whole entry): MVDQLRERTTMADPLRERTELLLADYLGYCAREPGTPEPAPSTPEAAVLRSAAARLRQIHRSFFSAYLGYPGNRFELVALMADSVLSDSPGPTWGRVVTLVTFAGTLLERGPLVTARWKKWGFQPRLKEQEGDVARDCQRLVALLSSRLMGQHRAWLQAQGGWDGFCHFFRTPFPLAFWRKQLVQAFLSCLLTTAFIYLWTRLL
# [22] = tested on: SK-MEL-5; assay: Inhibition of MCL1-BAK interaction in mitochondria of human SKMel5 cells at 10 nM; type: functional, cell-based
# [23] = tested on: KB; assay: Release of cytochrome c in mitochondria of human KB cells at 2 uM; type: functional, cell-based
# Procedure, shortened: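 Mitochondria isolated from KB cells were incubated 30 min at 37°C with DMSO or compound, then reisolated. Mitochondrial pellet and post-mitochondrial supernatant were analysed by SDS/PAGE and cytochrome c immunoblot, with actin and a control protein as loading controls.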
# [24] = tested on: SK-MEL-5; assay: Reduction in MCL1-BAK interaction in mitochondria of human SKMel5 cells at 1 uM after 5 hrs by immunoprecipitation; type: functional, cell-based
# [25] = tested on: SK-MEL-5; assay: Disruption of BCL2-BIM interaction in mitochondria of human SKMel5 cells 5 hrs by immunoprecipitation; type: functional, cell-based
# [26] = tested on: Saccharomyces cerevisiae; assay: Antagonism of BAX/BAK dependent BCL pathway-mediated inhibition of Saccharomyces cerevisiae W301; type: functional, organism-based
# Procedure, shortened: (§2)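 W301 yeast transformed with the indicated vectors; cultures in synthetic complete medium with 2% raffinose and 2% galactose, seeded at 0.01 OD units, compound or vehicle added (0.67% DMSO final). Cell density read after 48 h shaking at 30°C.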
# [27] = tested on: Saccharomyces cerevisiae; assay: Antagonism of BCL pathway-mediated inhibition of Saccharomyces cerevisiae W301 in absence of BAX/BAK; type: functional, organism-based; procedure, shortened: as §2
# [28] = tested on: Mus musculus; assay: Toxicity in BALB/c mouse bearing mouse 4T1 cells xenografts assessed as weight change at 2 mg/kg, ip administered once in 3 days for 5 times after 14 days; type: organism-based; set-up: dose 2 mg/kg, route intraperitoneal; conditions: in vivo, 336 h; procedure, shortened: as §1
# [29] = tested on: C-33-A; assay: Antitumor activity in CB17 SCID mouse bearing human C33A cells xenografts at 2 mg/kg, ip administered once in 3 days for 5 times after 14 days; type: functional; conditions: route intraperitoneal
# Procedure, shortened: (§3)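 Female mice, 6–8 weeks (BALB/c for 4T1; CB17 SCID for C33A, PC3, SW480), given s.c. flank cells in PBS. Dosing i.p. once every 3 days ×5, starting day 7 (SW480), 14 (C33A) or 8 (PC3, 4T1). Tumor size measured thrice weekly, volume = length × width²/2, 8 animals/cohort; T/C (mean tumor size change treated ÷ control) at 14 days after first dose.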
# [30] = tested on: PC-3; assay: Antitumor activity in CB17 SCID mouse bearing human PC3 cells xenografts at 2 mg/kg, ip administered once in 3 days for 5 times after 14 days; type: functional; conditions: route intraperitoneal; procedure, shortened: as §3
# [31] = tested on: SW480; assay: Antitumor activity in CB17 SCID mouse bearing human SW480 cells xenografts at 2 mg/kg, ip administered once in 3 days for 5 times after 14 days; type: functional; conditions: route intraperitoneal; procedure, shortened: as §3
# [32] = tested on: 4T1; assay: Antitumor activity in BALB/c mouse bearing mouse 4T1 cells xenografts at 2 mg/kg, ip administered once in 3 days for 5 times after 14 days; type: functional; conditions: route intraperitoneal; procedure, shortened: as §3
# [33] = tested on: E1A/p53DN; assay: Increase in inhibition of MCL1 -/- in mouse Bim transformed E1A/p53DN cells; type: functional, cell-based
# [34] = tested on: KB; assay: Reversal of MCL1 mediated resistance to ABT-737 in BCL2 overexpressing human KB cells assessed as cell death; type: functional, cell-based
# [35] = tested on: B16-F1; assay: Reversal of MCL1 mediated resistance to bortezomib in mouse B16-F1 cells assessed as cell death; type: functional, cell-based
# Apoptosis regulator Bcl-2, sequence (P10415 whole entry): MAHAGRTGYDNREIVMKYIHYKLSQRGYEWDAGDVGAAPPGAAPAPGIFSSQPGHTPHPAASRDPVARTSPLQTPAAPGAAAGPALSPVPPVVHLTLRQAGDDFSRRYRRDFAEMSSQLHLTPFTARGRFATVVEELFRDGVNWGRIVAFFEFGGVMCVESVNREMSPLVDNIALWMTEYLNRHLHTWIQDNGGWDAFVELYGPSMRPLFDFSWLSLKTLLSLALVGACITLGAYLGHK
# Induced myeloid leukemia cell differentiation protein Mcl-1, sequence (Q07820 whole entry): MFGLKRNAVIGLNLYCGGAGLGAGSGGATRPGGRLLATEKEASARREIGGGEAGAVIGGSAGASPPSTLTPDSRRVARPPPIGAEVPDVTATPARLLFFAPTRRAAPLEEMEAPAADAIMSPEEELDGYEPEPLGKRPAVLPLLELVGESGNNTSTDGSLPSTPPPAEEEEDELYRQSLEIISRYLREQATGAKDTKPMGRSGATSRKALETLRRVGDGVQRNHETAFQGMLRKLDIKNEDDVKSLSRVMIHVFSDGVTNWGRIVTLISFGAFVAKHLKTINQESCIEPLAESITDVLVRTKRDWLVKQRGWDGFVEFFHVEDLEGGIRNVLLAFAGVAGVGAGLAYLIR
structure (smiles),measurement,setting,value
CC[C@@]1(O)C(=O)OCc2c1cc1n(c2=O)Cc2cc3ccccc3nc2-1 [CAMPTOTHECIN],pIC50,[1],< 3.70
Oc1cc(O)c2c(c1)O[C@H](c1ccc(O)c(O)c1)[C@H](O)C2 [CATECHIN],pKi,[2],< 4.00
COc1cccc2c1C(=O)c1c(O)c3c(c(O)c1C2=O)C[C@@](O)(C(=O)CO)C[C@@H]3O[C@H]1C[C@H](N)[C@H](O)[C@H](C)O1 [DOXORUBICIN],pIC50,[1],5.00
O=C(O[C@@H]1Cc2c(O)cc(O)cc2O[C@@H]1c1ccc(O)c(O)c1)c1cc(O)c(O)c(O)c1 [EPICATECHIN GALLATE],pKi,[2],6.64
Oc1cc(O)c2c(c1)O[C@H](c1cc(O)c(O)c(O)c1)[C@H](O)C2 [EPIGALLOCATECHIN],pKi,[2],< 4.00
O=C(O[C@@H]1Cc2c(O)cc(O)cc2O[C@@H]1c1cc(O)c(O)c(O)c1)c1cc(O)c(O)c(O)c1 [EPIGALOCATECHIN GALLATE],pKi,[2],6.63
COC1=CC(c2cc3ccccc3[nH]2)=N/C1=C\c1[nH]c(C)cc1C [OBATOCLAX],Activity,[3],Active
same,Activity,[4],Active
same,Activity,[5],Active
same,Activity,[6],Active
same,Activity,[7],Active
same,Activity,[8],Active
same,Activity,[9],Active
same,Activity,[10],Non-toxic
same,Activity,[11],Non-toxic
same,Activity,[12],Non-toxic
same,Activity,[13],Non-toxic
same,Activity,[14],7%
same,Activity,[15],10%
same,Activity,[16],3%
same,Activity,[17],Active
same,pKi,[18],6.00
same,pKi,[19],6.00
same,pKi,[20],6.00
same,pKi,[21],6.00
same,Activity,[22],Active
same,Activity,[23],inactive
same,Activity,[24],Active
same,Activity,[25],Active
same,Activity,[26],Active
same,Activity,[27],inactive
same,Activity,[28],1%
same,Activity,[29],11%
same,Activity,[30],28%
same,Activity,[31],35%
same,Activity,[32],42%
same,Activity,[33],Active
same,Activity,[34],Active
same,Activity,[35],Active
O=c1c(O)cc([C@H]2Oc3cc(O)cc(O)c3C[C@H]2O)cc2c([C@H]3Oc4cc(O)cc(O)c4C[C@H]3O)cc(O)c(O)c12 [THEAFLAVIN],pKi,[2],6.16
